Bioassay records as filed in PubChem BioAssay.
A selection: hits, their analogues and other compounds. The true share with any hit is near 2.9%.
Beta2AR agonist = human beta-2 adrenergic receptor agonism by FAP; P07550; Am2.2-beta2AR cells, FAP receptor internalization, flow cytometry; response, % (concentration not given with the values); 340,000 compounds, 0.43% hits;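 active = response above a set limit, near 3 SD of response in nonfluorescent compounds, cut at about 42% in these data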
MEKK2wt PB1 HTS = raises or lowers MEK5 binding to wildtype human MEKK2 PB1 domain; bead flow cytometry, Alexa488-MEK5 binding to MEKK2 WT; actives lie on both sides; binding response (% of control), % at 10 µM; 290,000 compounds, 1.1% hits; in the data active = binding response below about 67% or above about 130%
ATG4B inhibitor = blocks human ATG4B protease cleavage of LC3 substrate; inhibition, % at 8.33 µM; ATG4B cleavage of LC3-PLA2, NBD-HPC fluorescence, 1 h; 340,000 compounds, 0.51% hits; in the data active = inhibition above about 40%
Target sequence (Q9Y4P1 whole entry, looked up): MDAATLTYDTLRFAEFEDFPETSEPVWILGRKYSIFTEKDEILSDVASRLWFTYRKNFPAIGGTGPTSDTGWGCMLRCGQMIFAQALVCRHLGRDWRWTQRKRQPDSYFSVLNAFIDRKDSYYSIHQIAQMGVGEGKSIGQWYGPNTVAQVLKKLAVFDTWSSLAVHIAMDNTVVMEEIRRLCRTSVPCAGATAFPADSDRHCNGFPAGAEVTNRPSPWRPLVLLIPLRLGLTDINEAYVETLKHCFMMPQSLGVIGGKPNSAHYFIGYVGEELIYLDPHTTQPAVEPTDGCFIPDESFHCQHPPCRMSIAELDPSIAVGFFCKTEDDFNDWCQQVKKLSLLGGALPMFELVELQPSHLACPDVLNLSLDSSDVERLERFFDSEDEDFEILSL
MEKK2mut PB1 HTS = signal of MEK5 binding to mutant human MEKK2 PB1 domain; AID 1530; bead flow cytometry, Alexa488-MEK5 binding to MEKK2 mutant; 290,000 compounds, 0.35% hits; percent response, % at 10 µM; in the data active = percent response above about 24%, passing the limit was not always enough
MEKK3 PB1 HTS = MEKK3-MEK5 PB1 interaction, increase or decrease | Q99759 | bead-based flow cytometry, Alexa488-MEK5 binding to MEKK3; actives lie on both sides; 0 = blocked by unlabeled MEK5, 100 = vehicle | binding response (% of control), % at 10 µM | 290,000 compounds, 1.4% hits;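 active = binding response more than 3 SD above or below the average of its plate-row segment, actives on both sides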;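 note: Alexa488 bead fluorescence after subtracting the streptavidin-only scavenger bead signal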
Dynein transport = blocks dynein driven cargo transport along microtubules. 3617.4 mouse cells, GR-EGFP nuclear translocation imaging; test concentration mostly 20 µM; stimulated with dexamethasone, 1 µM; active compounds read low. z-score, hits read low. 220,000 compounds, 0.47% hits. AID 1381;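 active = plate z-score of nuclear minus cytoplasmic receptor signal below a set negative limit, without overly bright fluorescence or cell loss, cut at about -3.5 in these data, passing the limit was not always enough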;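 note: z-score of nuclear minus cytoplasmic ring GR-EGFP intensity difference per well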
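medium = tetracycline-free induction medium containing charcoal-stripped FBS | probe or stimulus = dexamethasone, 1.0 µM final | timing = 48 h induction, then 1 h compound, then 30 min agonist, 37 °C | detection = automated 10x imaging of fixed Hoechst-stained cells | read-out basis = nuclear versus cytoplasmic GR-EGFP signal, averaged per well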
MEKK2wt confirm = raises or lowers MEK5 binding to wildtype human MEKK2, retest; AID 1892; shares compounds with MEKK3 PB1 HTS; 5,900 compounds, 2.4% hits; bead flow cytometry, Alexa488-MEK5 binding to MEKK2 WT; actives lie on both sides; binding response (% of control), % at 10 µM; in the data active = binding response below about 16% or above about 210%; inactive = in between
MEKK2mut-MEK5 = signal of MEK5 binding to mutant human MEKK2, retest; shares compounds with MEKK3 PB1 HTS; bead flow cytometry, Alexa488-MEK5 binding to MEKK2 mutant; percent response, % at 10 µM; 5,900 compounds, 2% hits; in the data active = percent response mostly above about 71%, no sharp cut-off; inactive = mostly below about 38%;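 note: higher means compound restores mutant binding toward wildtype level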
MEKK3 confirm = confirmation of inhibitors of MEK5 binding to human MEKK3; shares compounds with MEKK3 PB1 HTS; bead flow cytometry, Alexa488-MEK5 binding to MEKK3; active compounds read low; binding response (% of control), % at 10 µM; 5,900 compounds, 1.8% hits;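 active = binding response below 72% of control, or above a set upper limit, though filed actives all read lower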;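 note: 100% = DMSO only wells and 0% = binding blocked by excess unlabeled MEK5; lower values mean stronger disruption of MEK5 binding to MEKK3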
Starred values were filed as active, the others as inactive; nt = no result given; [ ] = remark or other dose.

SMILES	Beta2AR agonist	MEKK2wt PB1 HTS	ATG4B inhibitor	MEKK2mut PB1 HTS	MEKK3 PB1 HTS	Dynein transport	MEKK2wt confirm	MEKK2mut-MEK5	MEKK3 confirm
O=C(COc1cccnc1[N+](=O)[O-])N1CCN(S(=O)(=O)c2ccccc2)CC1	12	109	-11	1	145*	0.15	105	6	102
O=C(O)Cn1c(-c2cscn2)nc2ccccc21	9	133	-18	8	123*	-0.4	104	8	104
COc1ccc(Cl)cc1NC(=S)N1CCN(C(=O)c2ccco2)CC1	-2	104	2	5	103	-0.53	nt	nt	nt
C=C(C)c1sc(-c2ccc(Cl)cc2)nc1C	-8	102	-1	4	103	nt	nt	nt	nt
O=C(NCc1cccs1)c1cc(-c2ccc(O)cc2)on1	3	55	-5	-17	46*[inhibitor]	1.1	101	1	105
O=S(=O)(c1ccc(S(=O)(=O)N(Cc2cccs2)CC2CCCO2)cc1)N1CCCCC1 (stereo not drawn)	-8	98	15	0	102	-1	nt	nt	nt
CCCCCc1cc(=O)oc2c(C(CCN3CCCCC3)c3ccc(OC)cc3)c(OC)cc(OC)c12 (stereo not drawn)	17	164*	8	67*	120	-0.8	208*	47	107
NC(=O)CSc1nnc(-c2cc3ccccc3o2)n1Cc1ccccc1	-14	119	19	9	124*	-0.081	98	3	104
N#Cc1ccccc1CN1C(=O)NC2(CCCCCC2)C1=O	-10	97	2	-2	96	nt	nt	nt	nt
O=C(/C=C/c1ccccc1Cl)N(Cc1ccc(Cl)cc1)C1CCS(=O)(=O)C1 (stereo not drawn)	-6	103	8	-1	104	-0.14	nt	nt	nt
O=C(c1ccco1)N1CCN(C(=O)N2c3ccccc3Sc3ccccc32)CC1	26	90	0	-8	78*[inhibitor]	-0.81	97	-4	96
NC1=NC[C@H](Cc2ccc(O)cc2)N1CCC12CC3CC(CC(C3)C1)C2	7	138*	-10	21	108	0.13	128	8	100
C=CCn1c(SCC(=O)Nc2sc(C)c(C)c2C(=O)OCC)nnc1-c1sc(N)nc1C	1	99	11	14	100	0.52	nt	nt	nt
C#CCOCCOCCOCCNc1nc(N2CCN(C(=O)[C@H](Cc3ccc(O)cc3)n3cc([C@@H](N)C(C)CC)nn3)CC2)nc(N2CCN(C(=O)[C@H](Cc3cc4ccccc4[nH]3)n3cc([C@@H](N)Cc4ccc(O)cc4)nn3)CC2)n1 (stereo partly drawn)	nt	169*	nt	6	106	1.5	241*	125*	113
O=C1C(=O)N(CCCO)C(c2ccc(Br)cc2)/C1=C(\O)c1ccc(Br)cc1 (stereo not drawn)	0	113	2	28*	111	nt	94	-3	100
C(=C\c1nc(N2CCCCCC2)c2ccccc2n1)/c1ccccc1	-5	144*	7	17	100	0.37	154	19	108
Cc1ccccc1OCCn1cc(/C=C(\C#N)C(=O)NCc2ccco2)c2ccccc21	2	67	-7	-2	75*[inhibitor]	-0.14	101	-2	103
CCOC(=O)C1(Cc2ccccc2C)CCCN(C(=O)c2ccc(CSC)o2)C1 (stereo not drawn)	2	99	2	-2	101	nt	nt	nt	nt
CC(NC(=O)Cc1ccsc1)c1ccc(F)cc1 (stereo not drawn)	2	103	-3	-1	102	nt	nt	nt	nt
COCCN(CC(=O)Nc1cccc(C)c1C)C(=O)C1CCN(S(=O)(=O)c2ccccc2)CC1	-6	nt	-5	nt	nt	nt	nt	nt	nt
CS(=O)(=O)c1nc(S(=O)(=O)c2ccc(Cl)cc2)c(N2CCC(O)CC2)s1	-18	100	-2	2	100	nt	nt	nt	nt
CC(C(=O)NCc1cccnc1)N1C(=O)c2ccccc2C1=O (stereo not drawn)	-1	121	5	10	126*	-0.72	95	-2	99
